Laboratory results: ChEMBL document CHEMBL3045213, “Antifungal activity of thiophenes from Echinops ritro” (J Agric Food Chem, 2006)
The source made the active and inactive calls. No cut-off for these calls is given here.

Assays:
[1] = tested on: Colletotrichum gloeosporioides; experiment: Growth inhibition of Colletotrichum gloeosporioides at 0.3 to 30 uM after 48 hr by 96-well microtiter based microdilution method; type: functional, organism-based
Summary of the method: (§1)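 Conidia from 7-10-day-old PDA cultures adjusted photometrically (%T at 625 nm) to 1.0 × 10^6 conidia/mL. Compounds dissolved in 95% ethanol at 12 mM (stock) and diluted 1:4 with MOPS-buffered RPMI. Final concentrations were 0.3, 3.0, 30.0 µM in 96-well plates. Incubated at 24 °C with a 12-h photoperiod. Growth was read as absorbance at 620 nm at 48 h. Percent inhibition was pooled from two experiments replicated in time. Controls were broth+inoculum and solvent+broth wells.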

Fusarium oxysporum [2] = experiment: Growth inhibition of Fusarium oxysporum at 0.3 to 30 uM after 48 hr by 96-well microtiter based microdilution method; type: functional, organism-based; summary of the method: as §1
Fusarium oxysporum [3] = experiment: Antifungal activity against Fusarium oxysporum after 48 hr by 96-well microtiter based microdilution method; type: functional, organism-based
Summary of the method: (§2)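 Conidia from 7–10-day PDA cultures (24 °C, 12-h photoperiod) were counted photometrically from %T at 625 nm. Compounds were taken from 12 mM stocks in 95% ethanol, diluted 1:4 in MOPS-buffered RPMI, and tested at six final concentrations (1.55–50.0 µM) with incubation under the same growth conditions.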

Phomopsis obscurans [4] = experiment: Antifungal activity against Phomopsis obscurans after 72 hr by 96-well microtiter based microdilution method; type: functional, organism-based; conditions: Paraphomopsis obscurans; summary of the method: as §2
[5] = tested on: Colletotrichum gloeosporioides; experiment: Antifungal activity against Colletotrichum gloeosporioides after 48 hr by 96-well microtiter based microdilution method; type: functional, organism-based; summary of the method: as §2
Colletotrichum fragariae [6] = experiment: Antifungal activity against Colletotrichum fragariae after 72 hr by 96-well microtiter based microdilution method; type: functional, organism-based; summary of the method: as §2
Colletotrichum acutatum [7] = experiment: Growth inhibition of Colletotrichum acutatum at 3 uM after 48 hr by 96-well microtiter based microdilution method; type: functional, organism-based
Summary of the method: (§3)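 Three-point broth microdilution used final concentrations of 0.3, 3.0 and 30.0 µM, diluted from 12 mM ethanol stocks into MOPS-buffered RPMI. Conidial inoculum was counted photometrically at 625 nm and incubated at 24 °C with a 12-h photoperiod. A620 was read at 48 h and converted to percent growth inhibition. Controls were inoculated broth wells and solvent wells without inoculum.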

[8] = tested on: Colletotrichum gloeosporioides; experiment: Growth inhibition of Colletotrichum gloeosporioides at 3 uM after 48 hr by 96-well microtiter based microdilution method; type: functional; conditions: read-out: GI; summary of the method: as §3
[9] = tested on: Colletotrichum gloeosporioides; experiment: Antifungal activity against Colletotrichum gloeosporioides after 72 hr by 96-well microtiter based microdilution method; type: functional, organism-based; summary of the method: as §2
Fusarium oxysporum [10] = experiment: Growth inhibition of Fusarium oxysporum at 0.3 uM after 48 hr by 96-well microtiter based microdilution method; type: functional; conditions: read-out: GI
Summary of the method: (§4)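 F. oxysporum conidia (photometric count, %T 625 nm) were tested in MOPS-buffered RPMI broth microdilution at final concentrations of 0.3, 3.0 and 30.0 µM, diluted from 12 mM ethanol stocks. Plates were incubated at 24 °C with a 12-h photoperiod, and A620 was read at 48 h. Mean percent growth inhibition was pooled from two experiments replicated in time.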

Colletotrichum fragariae [11] = experiment: Growth inhibition of Colletotrichum fragariae at 3 uM after 48 hr by 96-well microtiter based microdilution method; type: functional, organism-based; summary of the method: as §3
Colletotrichum acutatum [12] = experiment: Antifungal activity against Colletotrichum acutatum after 48 hr by 96-well microtiter based microdilution method; type: functional, organism-based; summary of the method: as §2
Colletotrichum fragariae [13] = experiment: Antifungal activity against Colletotrichum fragariae after 48 hr by 96-well microtiter based microdilution method; type: functional, organism-based; summary of the method: as §2
Botrytis cinerea [14] = experiment: Antifungal activity against Botryotinia fuckeliana after 48 hr by 96-well microtiter based microdilution method; type: functional, organism-based; summary of the method: as §2
Phomopsis obscurans [15] = experiment: Antifungal activity against Phomopsis obscurans after 48 hr by 96-well microtiter based microdilution method; type: functional, organism-based; conditions: Paraphomopsis obscurans; summary of the method: as §2
Phomopsis viticola [16] = experiment: Antifungal activity against Phomopsis viticola after 48 hr by 96-well microtiter based microdilution method
Fusarium oxysporum [17] = experiment: Growth inhibition of Fusarium oxysporum at 3 uM after 48 hr by 96-well microtiter based microdilution method; type: functional; conditions: read-out: GI; summary of the method: as §4
Botrytis cinerea [18] = experiment: Antifungal activity against Botryotinia fuckeliana after 72 hr by 96-well microtiter based microdilution method; type: functional, organism-based; summary of the method: as §2
Fusarium oxysporum [19] = experiment: Antifungal activity against Fusarium oxysporum after 72 hr by 96-well microtiter based microdilution method; type: functional, organism-based; summary of the method: as §2
Colletotrichum acutatum [20] = experiment: Antifungal activity against Colletotrichum acutatum after 72 hr by 96-well microtiter based microdilution method; type: functional, organism-based; summary of the method: as §2
Phomopsis viticola [21] = experiment: Antifungal activity against Phomopsis viticola after 72 hr by 96-well microtiter based microdilution method
[22] = tested on: Colletotrichum gloeosporioides; experiment: Growth inhibition of Colletotrichum gloeosporioides at 30 uM after 48 hr by 96-well microtiter based microdilution method; type: functional; conditions: read-out: GI; summary of the method: as §1
Fusarium oxysporum [23] = experiment: Growth inhibition of Fusarium oxysporum at 30 uM after 48 hr by 96-well microtiter based microdilution method; type: functional; conditions: read-out: GI; summary of the method: as §1

CC(=O)OCC(C#Cc1ccc(-c2cccs2)s1)OC(C)=O (stereo not given)
growth inhibition (GI) [1]: inactive
growth inhibition (GI) (Fusarium oxysporum [2]): inactive

CC(C)CC(=O)OCCC#Cc1ccc(-c2cccs2)s1
growth inhibition (GI) [1]: inactive
growth inhibition (GI) (Fusarium oxysporum [2]): inactive

c1csc(-c2ccc(-c3cccs3)s2)c1 [ALPHA-TERTHIENYL]
IC50 (Fusarium oxysporum [3]): 5 µM
IC50 (Phomopsis obscurans [4]): 9.6 µM
IC50 [5]: < 1.6 µM
IC50 (Colletotrichum fragariae [6]): 9 µM
growth inhibition (GI) [1]: Active
growth inhibition (GI) (Fusarium oxysporum [2]): Active
growth inhibition (GI) (Colletotrichum acutatum [7]): Active
inhibition of growth at 3 µM [8]: 98%
IC50 [9]: < 1.6 µM
inhibition of growth at 0.3 µM (Fusarium oxysporum [10]): 25%
growth inhibition (GI) (Colletotrichum fragariae [11]): Active
IC50 (Colletotrichum acutatum [12]): 3 µM
IC50 (Colletotrichum fragariae [13]): 4.9 µM
IC50 (Botrytis cinerea [14]): > 50 µM
IC50 (Phomopsis obscurans [15]): 7.2 µM
IC50 (Phomopsis viticola [16]): < 6.3 µM
inhibition of growth at 3 µM (Fusarium oxysporum [17]): 98%
IC50 (Botrytis cinerea [18]): > 50 µM
IC50 (Fusarium oxysporum [19]): > 50 µM
IC50 (Colletotrichum acutatum [20]): 5.3 µM
IC50 (Phomopsis viticola [21]): < 6.3 µM

OCCC#Cc1ccc(-c2cccs2)s1
growth inhibition (GI) [1]: Active
growth inhibition (GI) (Fusarium oxysporum [2]): Active

C=CC#Cc1ccc(-c2cccs2)s1
IC50 (Fusarium oxysporum [3]): > 50 µM
IC50 (Phomopsis obscurans [4]): > 50 µM
IC50 [5]: 4.2 µM
IC50 (Colletotrichum fragariae [6]): 46 µM
growth inhibition (GI) [1]: Active
growth inhibition (GI) (Fusarium oxysporum [2]): Active
IC50 [9]: 10.2 µM
IC50 (Colletotrichum acutatum [12]): 7.6 µM
IC50 (Colletotrichum fragariae [13]): 28 µM
IC50 (Botrytis cinerea [14]): > 50 µM
IC50 (Phomopsis obscurans [15]): > 50 µM
IC50 (Phomopsis viticola [16]): 19.5 µM
IC50 (Botrytis cinerea [18]): > 50 µM
inhibition of growth at 30 µM [22]: 96%
IC50 (Fusarium oxysporum [19]): > 50 µM
inhibition of growth at 30 µM (Fusarium oxysporum [23]): 96%
IC50 (Colletotrichum acutatum [20]): 28.5 µM
IC50 (Phomopsis viticola [21]): 22 µM

C(#C[C@@H]1CC[C@H]1C#Cc1ccc(-c2cccs2)s1)c1ccc(-c2cccs2)s1
growth inhibition (GI) [1]: inactive
growth inhibition (GI) (Fusarium oxysporum [2]): inactive

O=C1C2CC=CCC2C(=O)N1SC(Cl)(Cl)Cl (stereo not given) [CAPTAN]
IC50 (Fusarium oxysporum [3]): 2.2 µM
IC50 (Phomopsis obscurans [4]): 3.9 µM
IC50 [5]: < 1.6 µM
IC50 (Colletotrichum fragariae [6]): 2.1 µM
IC50 [9]: < 1.6 µM
IC50 (Colletotrichum acutatum [12]): < 1.6 µM
IC50 (Colletotrichum fragariae [13]): < 1.6 µM
IC50 (Botrytis cinerea [14]): < 1.6 µM
IC50 (Phomopsis obscurans [15]): 2.4 µM
IC50 (Phomopsis viticola [16]): 18 µM
IC50 (Botrytis cinerea [18]): < 1.6 µM
IC50 (Fusarium oxysporum [19]): 5.8 µM
IC50 (Colletotrichum acutatum [20]): 2.1 µM
IC50 (Phomopsis viticola [21]): 20 µM

CC#CC#Cc1ccc(C#CC(Cl)COC(C)=O)s1 (stereo not given)
growth inhibition (GI) [1]: Active
growth inhibition (GI) (Fusarium oxysporum [2]): Active
inhibition of growth at 30 µM [22]: 81%
inhibition of growth at 30 µM (Fusarium oxysporum [23]): 82%

CC#CC#Cc1ccc(C#CCCO)s1
IC50 (Fusarium oxysporum [3]): 9.5 µM
IC50 (Phomopsis obscurans [4]): 13.5 µM
IC50 [5]: 2.6 µM
IC50 (Colletotrichum fragariae [6]): 12.5 µM
growth inhibition (GI) [1]: Active
growth inhibition (GI) (Fusarium oxysporum [2]): Active
IC50 [9]: 6 µM
IC50 (Colletotrichum acutatum [12]): 3.5 µM
IC50 (Colletotrichum fragariae [13]): 4.4 µM
IC50 (Botrytis cinerea [14]): 29.4 µM
IC50 (Phomopsis obscurans [15]): 2.9 µM
IC50 (Phomopsis viticola [16]): < 1.6 µM
IC50 (Botrytis cinerea [18]): 41 µM
inhibition of growth at 30 µM [22]: 100%
IC50 (Fusarium oxysporum [19]): 20 µM
inhibition of growth at 30 µM (Fusarium oxysporum [23]): 100%
IC50 (Colletotrichum acutatum [20]): 19.2 µM
IC50 (Phomopsis viticola [21]): 4 µM

C(#C[C@@H]1CC[C@@H]1C#Cc1ccc(-c2cccs2)s1)c1ccc(-c2cccs2)s1
growth inhibition (GI) [1]: inactive
growth inhibition (GI) (Fusarium oxysporum [2]): inactive
